Source: PubChem BioAssay
Shown are actives, neighbours in structure and some others; about 3.5% of the full set was active somewhere.
RGS4 block = inhibitors of human RGS4. HEK293 M3R/RGS4 inducible, Fluo-4 calcium flux; stronger effect = higher value; triggered by carbachol at its EC20. B-score at 10 µM. 310,000 tested, 0.45% active;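 active = B-score, a plate-corrected calcium signal, over three deviations above library mean, with baseline fluorescence within five deviations of library mean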;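 also: RGS4 expression induced by doxycycline in cells with stable M3 receptor; B-score is computed from the integrated fluorescence ratio over baseline after carbachol; higher B-score means a larger calcium signal and so more RGS4 inhibition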
Target sequence (P49798 whole entry, looked up): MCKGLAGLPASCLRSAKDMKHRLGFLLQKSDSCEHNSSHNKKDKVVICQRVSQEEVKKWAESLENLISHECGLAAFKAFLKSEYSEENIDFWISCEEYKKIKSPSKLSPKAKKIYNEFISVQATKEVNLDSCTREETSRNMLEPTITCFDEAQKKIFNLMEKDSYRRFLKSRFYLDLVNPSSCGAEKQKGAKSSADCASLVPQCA
MrgX1 agonist = human MrgX1 receptor agonism, primary screen | Q96LB2 | MrgX1-HEK293 cells, Fluo-4 calcium fluorescence, agonist mode; stronger effect = higher value | B-score at 10 µM | 310,000 tested, 0.44% active | AID 588627;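 active = calcium response B-score plate-corrected fluorescence ratio at least 3 library SD, with starting fluorescence B-score inside 5 SD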
Target sequence (Q96LB2 whole entry, looked up): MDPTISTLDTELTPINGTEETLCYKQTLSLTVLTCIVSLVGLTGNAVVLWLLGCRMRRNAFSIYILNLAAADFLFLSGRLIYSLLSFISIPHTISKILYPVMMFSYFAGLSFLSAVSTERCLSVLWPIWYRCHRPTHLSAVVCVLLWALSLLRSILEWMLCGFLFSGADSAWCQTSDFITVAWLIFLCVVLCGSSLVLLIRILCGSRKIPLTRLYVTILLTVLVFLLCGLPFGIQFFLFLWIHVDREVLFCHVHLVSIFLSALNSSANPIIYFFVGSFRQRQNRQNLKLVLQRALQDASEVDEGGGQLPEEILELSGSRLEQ
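Material: HEK293 cells stably expressing human MrgX1 receptor | Quantity: 15,000 cells per well | Times: Cells plated overnight, dye loaded 0.5 h 37 °C, 0.5 h room temperature | Measured by: Kinetic Fluo-4 NW fluorescence of intracellular calcium | Control set: Positive and negative controls per plate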
MrgX1 PAM = human MrgX1 positive allosteric modulation, primary screen; Q96LB2; MrgX1-HEK293, Fluo-4 calcium flux, FDSS; stronger effect = higher value; B-score at 10 µM; 310,000 tested, 0.63% active; AID 588675;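 active = plate-corrected calcium response at least 3 library SD above typical, normal starting fluorescence, not activating the receptor alone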;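 also: compound read alongside a low EC10 to EC30 dose of BAM8-22 agonist; peak minus trough fluorescence over baseline measured at the second addition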
MrgX1 antagonist = human MrgX1 receptor antagonism, primary screen; Q96LB2; AID 588676; MRGX1-HEK293 calcium flux, Fluo-4, BAM8-22 antagonism; stronger effect = lower value; 310,000 tested, 1.3% active; B-score at 10 µM;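 active = calcium-response B-score plate-corrected more than 3 library SD below zero, starting fluorescence within 5 deviations, no agonist response on first addition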;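 also: peak minus trough fluorescence over baseline after final BAM8-22 challenge near maximal dose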
RGS4 pot = potentiators or activators of RGS4 | 310,000 tested, 0.92% active | HEK293 M3R/inducible RGS4, carbachol calcium flux Fluo4; stronger effect = lower value | AID 463111 | B-score at 10 µM;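 active = B-score of the integrated calcium signal more than 4 SD below the library mean, with starting fluorescence not abnormally high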;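 also: negative B-score means reduced calcium response which marks RGS4 activation or potentiation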
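Material: Inducible-RGS4 HEK293 cells carrying M3 receptor; also added: carbachol at ECmax as muscarinic agonist stimulus; incubation: compound preincubation 20 min at room temperature before agonist; signal: Fluo4-AM (2 µM) calcium-flux fluorescence, kinetic read; measure: integrated calcium ratio converted to B score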
RGS4 block valid = validation of RGS4 inhibitors | shares compounds with RGS4 block | 1,700 tested, 65% active | calcium response, % at 10 µM | HEK293 M3R/RGS4, carbachol calcium Fluo-4 fluorescence; carbachol added at its EC20; 0 = buffer wells, 100 = carbachol control;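 active = duplicate-averaged calcium response above the buffer-only control mean plus 5 SD of those controls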;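 also: integrated fluorescence ratio F max minus min over baseline F0; higher response in RGS4-induced cells means RGS4 inhibition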
RGS4 uninduced = checks RGS4 inhibitor effects in non-induced HEK293 M3R cells; shares compounds with RGS4 block; activity (percent), % at 10 µM; carbachol calcium Fluo-4; submaximal (EC20) carbachol stimulus; buffer wells 0%, carbachol control wells 100%; 1,900 tested, 20% active; AID 493000; call rule not given here;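 also: RGS4 induction absent so cells express M3R without RGS4; higher means more calcium signal and flags a non-specific hit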
M3R basal Ca ctr = second counter-screen for RGS4 inhibitors: non-induced cells without carbachol; shares compounds with RGS4 block; HEK293 M3R/RGS4 non-induced, Fluo-4 calcium, no carbachol; normalised: buffer wells 0%, carbachol wells 100%; calcium response (agonist-mode artifact), % at 10 µM; 1,900 tested, 22% active; AID 493001;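 active = duplicate-averaged calcium rise in uninduced cells above buffer wells' mean plus 5 SD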
The depositor's hits bear a star; i = inactive; . = not tested or not shown.

SMILES	RGS4 block	MrgX1 agonist	MrgX1 PAM	MrgX1 antagonist	RGS4 pot	RGS4 block valid	RGS4 uninduced	M3R basal Ca ctr
CN1CC=C2C(C#N)=C(N)C(C#N)(C#N)[C@H](c3ccoc3)[C@H]2C1	i	i	i	i	i	.	.	.
COc1ccc(C(=O)NCCCNC(=O)c2ccc(C)nc2)cc1	i	i	i	i	i	.	.	.
Cc1ccc(-n2nc3c(=O)n(CC(=O)NCCc4cccs4)nc(C)c3c2C)cc1	i	i	i	i	i	i	i	i
COC(=O)c1cn(C(=O)/C=C/c2ccc(OC)c(OC)c2)c2ccccc12	4.7*	i	i	i	i	i	i	i
Cc1cccc(NC(=O)COC(=O)c2cccs2)c1C	i	i	i	i	i	.	.	.
COc1cc(/C=C/C(=O)c2ccc(O)cc2)ccc1OCC#N	4.7*	i	i	i	i	10%*	i	i
CSc1nc(-c2ccccc2)nn1C(=O)c1ccccc1	i	i	i	i	i	.	.	.
CCn1c2ccccc2c2cc(NC(=O)CSc3nnc(-c4cccc(OC)c4)n3N)ccc21	i	i	i	i	i	.	i	i
O=C(Cn1ccc(C(F)(F)F)n1)N=Nc1c(O)[nH]c2ccc(Br)cc12	4.7*	i	i	i	i	32%*	i	i
C=C1C(=O)O[C@@H]2C[C@@H](C)[C@@H]3C=CC(=O)[C@@]3(C)[C@@H](OC(C)=O)[C@H]12	7.6*	33*	i	i	i	22%*	i	11%*
COC(=O)c1c(NC(=O)CC2SC(N)=NC2=O)sc2c1CCC(C(C)(C)C)C2 (stereo not given)	12*	i	i	i	i	43%*	i	i
O=C(COc1ccccc1Cl)Nc1ccc(S(=O)(=O)Nc2ccccn2)cc1	i	i	i	i	i	.	.	.
Cc1nnc(N2CCC(C(=O)N3CCCCC3)CC2)c2nn(-c3ccc(Cl)cc3)c(C)c12	i	i	i	i	i	.	.	.
O=C(/C=C/c1ccccc1)CC(=O)c1ccccc1O	i	i	i	i	i	.	.	.
Fc1ccc(N2CCN(Cc3cn[nH]c3-c3ccccc3)CC2)cc1	i	i	i	i	i	.	i	i
O=C(COc1ccccc1)Nc1sc2c(c1C(=O)NCc1cccnc1)CCCC2	i	i	i	i	i	.	.	.
Cc1cc(C)nc(SCc2ccc(F)cc2)n1	i	i	i	i	i	.	.	.
CC(=O)OCCCNc1cc(Sc2nc3ccccc3s2)c2nonc2c1[N+](=O)[O-]	4.7*	i	i	i	i	i	i	113%*
CCC(C(=O)NCCCN1CCOCC1)n1c2ccccc2c2nc(=O)cc(C)n21 (stereo not given)	i	i	i	i	i	.	.	.
CCOC(=O)CSC1=NC(=O)/C(=C\c2ccc(Cl)cc2)S1	i	i	i	i	i	i	i	18%*
COc1cccc(-c2nn(-c3ccccc3)cc2C(=O)O)c1	i	i	i	i	i	.	.	.
O=C(NCCN1CCOCC1)C1(C(F)(F)F)C/C(=C\Cc2ccccc2)CCCO1 (stereo not given)	i	i	i	i	i	.	.	.
COc1ccccc1CNC(=O)CN(c1ccc(C)cc1)S(=O)(=O)c1c(C)nn(C)c1C	i	i	i	i	i	.	.	.
N#Cc1c(NCc2ccccc2)ccnc1Cl	i	i	i	i	i	.	.	.
O=C(CCN1C(=O)C2C3C=CC(C4CC34)C2C1=O)Oc1ccccc1 (stereo not given)	i	i	i	i	i	.	.	.
SMILES	RGS4 block	MrgX1 agonist	MrgX1 PAM	MrgX1 antagonist	RGS4 pot	RGS4 block valid	RGS4 uninduced	M3R basal Ca ctr
O=C1/C(=C/c2cccc(Br)c2)SC(=S)N1CCC(=O)N(CCO)c1ccccc1	5.3*	i	i	i	i	16%*	34%*	i
Cc1noc(NS(=O)(=O)c2ccc(N/C=C/C(=O)c3ccc4c(c3)OCO4)cc2)c1C	i	i	i	i	i	.	.	.
Cc1ccc(SC(CC(=O)c2ccc(C)cc2)C(=O)O)cc1 (stereo not given)	4.7*	i	i	i	i	8.0%*	i	i
Cc1onc(-c2c(F)cccc2Cl)c1C(=O)N1C=CC(C(F)(F)F)=NCC1	i	i	i	i	i	.	.	.
COc1cccc(C(C[N+](=O)[O-])c2c(C)[nH]n(-c3ccccc3)c2=O)c1 (stereo not given)	15*	50*	i	i	i	6.0%*	i	10%*
O=C(c1ccc2[nH]c(=O)c(=O)[nH]c2c1)N1CCN(c2ccccc2)CC1	i	i	i	i	i	.	.	.
Cc1c(C)n2c(SCC(=O)N3CCN(c4ccccc4)CC3)nnc2[nH]c1=O	i	i	i	i	i	.	.	.
Cc1nc2c(-c3ccc(F)cc3)cnn2c2c1CCC2	i	i	i	i	i	.	.	.
O=C(O)CCCN1C(=O)/C(=C\C(Cl)=C\c2ccccc2)SC1=S	15*	i	i	i	i	44%*	i	i
O=C(Cc1cccs1)N1CCC(c2nc3c(nnn3Cc3ccccc3)c(=O)[nH]2)CC1	i	i	i	i	i	i	i	i
